Activity calls are given as the source filed them. No cut-off for these calls is given here.
What was measured:
Mus musculus [1] = assay: Increase in 5-hydroxyindole-3-acetic acid level in Kunming mouse hypothalamus at 40 mg/kg, po treated for 7 days by HPLC-ECD analysis; assay type: functional, organism-based
In short: (§1)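 Male Kunming mice (18–20 g) given vehicle or 40 mg/kg for 7 days, then killed by cervical dislocation. Frontal cortex, hippocampus, striatum, hypothalamus and thalamus dissected on ice, homogenized in ice-cold 0.2 M perchloric acid with 0.1 mM EDTA, centrifuged 15,000 rpm, 20 min, 4 °C. Supernatant analysed by HPLC-ECD at +0.50 V; phosphate/octanesulfonate mobile phase pH 3.0 with 12% methanol. Levels in ng/g, mean ± SEM.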

Mus musculus [2] = assay: Effect on 5-hydroxytryptamine level in Kunming mouse hypothalamus at 40 mg/kg, po treated for 7 days by HPLC-ECD analysis; assay type: functional, organism-based; in short: as §1
[3] = Drug metabolism in Sprague-Dawley rat plasma assessed as 2S,3S,4S,5R,6S)-6-(5,5'-diallyl-2'-((2S,3R,4S,5S,6R)-3,4,5-trihydroxy-6-(hydroxymethyl)tetrahydro-2H-pyran-2-yloxy)biphenyl-2-yloxy)-3,4,5-trihydroxytetrahydro-2H-pyran-2-carboxylic acid formation at 100 mg/kg, po by UPLC-IT-TOF-MS analysis; assay type: ADME, organism-based; conditions: in vivo
In short: (§2)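 Rats (n = 6) housed in metabolic cages received 100.0 mg/kg orally; controls received 0.5% CMC-Na. Plasma, urine and faeces were collected and analyzed by LC-IT-TOF-MS on a C18 column at 30 °C. Gradient 5–100% acetonitrile with 0.05% formic acid over 18 min at 0.2 mL/min; positive and negative ion MS/MS.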

[4] = Drug metabolism in Sprague-Dawley rat feces assessed as 5'-acryloyl-2'-hydroxy-5-propionylbiphenyl-2-yl hydrogen sulfate formation at 100 mg/kg, po by UPLC-IT-TOF-MS analysis; assay type: ADME, organism-based; conditions: in vivo; in short: as §2
[5] = Drug metabolism in Sprague-Dawley rat urine assessed as 2'-hydroxy-5'-(1-hydroxyallyl)-5-propylbiphenyl-2-yl hydrogen sulfate formation at 100 mg/kg, po by UPLC-IT-TOF-MS analysis; assay type: ADME, organism-based; conditions: in vivo
In short: (§3)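 Male/unspecified SD rats (n = 6) housed individually in metabolic cages, dosed orally at 100.0 mg/kg; controls given 0.5% CMC-Na orally. Plasma, urine and faeces collected. LC-IT-TOF-MS on C18 column at 30 °C, formic acid (0.05%) water/acetonitrile gradient 5–100% B over 18 min, 0.2 mL/min; positive and negative ion modes with automatic MS/MS.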

[6] = Drug metabolism in Sprague-Dawley rat feces assessed as (2S,3S,4S,5R,6S)-6-(5,5'-diallyl-2'-methoxybiphenyl-2-yloxy)-3,4,5-trihydroxytetrahydro-2H-pyran-2-carboxylic acid formation at 100 mg/kg, po by UPLC-IT-TOF-MS analysis; assay type: ADME, organism-based; conditions: in vivo; in short: as §2
[7] = Drug metabolism in Sprague-Dawley rat urine assessed as 2S,3S,4S,5R,6S)-6-(5,5'-diallyl-2'-((2S,3R,4S,5S,6R)-3,4,5-trihydroxy-6-(hydroxymethyl)tetrahydro-2H-pyran-2-yloxy)biphenyl-2-yloxy)-3,4,5-trihydroxytetrahydro-2H-pyran-2-carboxylic acid formation at 100 mg/kg, po by UPLC-IT-TOF-MS analysis; assay type: ADME, organism-based; conditions: in vivo; in short: as §3
Rattus norvegicus [8] = assay: Toxicity in Sprague-Dawley rat assessed as change in behaviour at 2000 mg/kg, po measured continuously for first 4 hrs followed by measured every hour for next 24 hrs and at 6 hrs intervals for following 48 hrs post dose; assay type: organism-based; conditions: in vivo
In short: (§4)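 Followed OECD 425 in adult SD rats (180–220 g), three groups of six. Vehicle control received 0.5% CMC-Na orally; separate male and female groups received 2000 mg/kg orally. Endpoints observed: behaviour, breathing, cutaneous effects, sensory nervous system responses, gastrointestinal effects and deaths.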

[9] = Drug metabolism in Sprague-Dawley rat feces assessed as 5,5'-diallylbiphenyl-2,2'-diol formation at 100 mg/kg, po by UPLC-IT-TOF-MS analysis; assay type: ADME, organism-based; conditions: in vivo; in short: as §2
Mus musculus [10] = assay: Increase in 5-hydroxyindole-3-acetic acid level in Kunming mouse hippocampus at 40 mg/kg, po treated for 7 days by HPLC-ECD analysis; assay type: functional, organism-based; in short: as §1
Mus musculus [11] = assay: Increase in ratio of 3,4-dihydroxyphenylacetic acid and 4-hydroxy-3-methoxyphenylacetic acid to dopamine level in Kunming mouse frontal cortex at 40 mg/kg, po treated for 7 days by HPLC-ECD analysis; assay type: functional, organism-based; in short: as §1
Mus musculus [12] = assay: Antidepressant activity in po dosed Kunming mouse assessed as decrease in immobility time by tail suspension test; assay type: functional; conditions: read-out: MED
In short: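 Male Kunming mice dosed orally at 10, 20 or 40 mg/kg, with fluoxetine and agomelatine 20 mg/kg as references. Mice were hung by the tail with tape about 1 cm from the tip, 50 cm above a box, for 6 min, isolated from sound and view. Immobility in the last 4 min was video-tracked; n = 10, mean ± SEM.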

[13] = Drug metabolism in Sprague-Dawley rat plasma assessed as 1-(2'-hydroxy-5'-(1-hydroxyallyl)-6-((2S,3R,4S,5S,6R)-3,4,5-trihydroxy-6-(hydroxymethyl)tetrahydro-2H-pyran-2-yloxy)biphenyl-3-yl)prop-2-en-1-one formation at 100 mg/kg, po by UPLC-IT-TOF-MS analysis; assay type: ADME, organism-based; conditions: in vivo; in short: as §2
Rattus norvegicus [14] = assay: Toxicity in Sprague-Dawley rat assessed as change in gastrointestinal effects at 2000 mg/kg, po measured continuously for first 4 hrs followed by measured every hour for next 24 hrs and at 6 hrs intervals for following 48 hrs post dose; assay type: organism-based; conditions: in vivo; in short: as §4

For `C=CCc1ccc(O)c(-c2cc(CC=C)ccc2O[C@@H]2O[C@H](CO)[C@@H](O)[C@H](O)[C@H]2O)c1`, the Activity (Mus musculus [1]) was “Active”, the Activity (Mus musculus [2]) was “inactive” and the Drug metabolism [3] was “Metabolite_Notdetected”. For the same molecule, the Drug metabolism [4] was “Metabolite_Notdetected”, the Drug metabolism [5] was “Metabolite_Notdetected” and the Drug metabolism [6] was “Metabolite_Notdetected”. The Drug metabolism [7] was “Metabolite_Detected”, the Activity (Rattus norvegicus [8]) was “Non-Toxic” and the Drug metabolism [9] was “Metabolite_Detected”. For the same molecule, the Activity (Mus musculus [10]) was “Active”, the Activity (Mus musculus [11]) was “Active” and the minimal effective dose (Mus musculus [12]) was 10 mg/kg. For the same molecule, the Drug metabolism [13] was “Metabolite_Notdetected” and the Activity (Rattus norvegicus [14]) was “Non-Toxic”.
